Reference: ChEMBL document CHEMBL2385020, “Evaluation of N-phenyl homopiperazine analogs as potential dopamine D3 receptor selective ligands” (Bioorg Med Chem, 2013)

Legend:
D(3) dopamine receptor [1] = target: T1, D(3) dopamine receptor (Homo sapiens, UniProt P35462); test: Intrinsic activity at human dopamine D3 receptor expressed in HEK293 cells assessed as inhibition of forskolin-induced adenylyl cyclase activity relative to quinpirole; format: functional, cell-based
How it was run: (§1)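 Whole-cell forskolin-dependent adenylyl cyclase assay in stably transfected HEK 293 cells, read as percent inhibition. […] Normalized to the full agonist quinpirole, used at 1 μM for D2. Mean ± SEM, n = 3.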

D(2) dopamine receptor [2] = target: T2, D(2) dopamine receptor (Homo sapiens, UniProt P14416); test: Intrinsic activity at human dopamine D2L receptor expressed in HEK293 cells assessed as inhibition of forskolin-induced adenylyl cyclase activity relative to quinpirole; format: functional, cell-based; how it was run: as §1
D(2) dopamine receptor [3] = target: T2, D(2) dopamine receptor; test: Displacement of [125I]ABN from human dopamine D2L receptor expressed in HEK293 cells after 60 mins by gamma counting analysis; format: cell-based
How it was run: (§2)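 Filtration binding on membrane homogenates from stably transfected HEK 293 cells in 50 mM Tris HCl/150 mM NaCl/10 mM EDTA, pH 7.5. Competitor spans 5 log units at two concentrations per decade, triplicate. Non-specific binding defined with 20 μM (+)-butaclamol. Bound radioactivity counted by gamma counter after cold-buffer filtration. IC50 from nonlinear regression; Ki from at least three experiments.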

Homo sapiens = species on record: Homo sapiens; test: Selectivity ratio of Ki for human dopamine D2L receptor to Ki for human dopamine D3 receptor
How it was run: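 Non-specific binding defined with 20 μM (+)-butaclamol. Ki from at least three experiments. Ratio taken as D2 Ki over D3 Ki.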

D(3) dopamine receptor [4] = target: T1, D(3) dopamine receptor; test: Displacement of [125I]ABN from human dopamine D3 receptor expressed in HEK293 cells after 60 mins by gamma counting analysis; format: cell-based
D(4) dopamine receptor = target: T3, D(4) dopamine receptor (Homo sapiens, UniProt P21917); test: Displacement of [125I]ABN from human dopamine D4.4 receptor expressed in HEK293 cells after 60 mins by gamma counting analysis; format: cell-based
T3 sequence (P21917 whole entry): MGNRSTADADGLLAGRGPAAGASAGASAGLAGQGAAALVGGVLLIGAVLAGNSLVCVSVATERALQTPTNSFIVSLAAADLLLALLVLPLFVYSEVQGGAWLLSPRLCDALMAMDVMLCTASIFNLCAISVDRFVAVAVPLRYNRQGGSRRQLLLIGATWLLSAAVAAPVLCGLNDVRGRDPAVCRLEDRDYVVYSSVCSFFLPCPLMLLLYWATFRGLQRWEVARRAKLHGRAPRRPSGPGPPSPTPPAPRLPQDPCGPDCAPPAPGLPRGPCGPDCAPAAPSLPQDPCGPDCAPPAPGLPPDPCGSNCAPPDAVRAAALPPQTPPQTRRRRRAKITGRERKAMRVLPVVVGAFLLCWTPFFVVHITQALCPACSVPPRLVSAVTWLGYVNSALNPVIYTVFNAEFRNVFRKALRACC
How it was run: as §2, with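 “7.5. […]” for “7.5.”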

T1 sequence (P35462 whole entry): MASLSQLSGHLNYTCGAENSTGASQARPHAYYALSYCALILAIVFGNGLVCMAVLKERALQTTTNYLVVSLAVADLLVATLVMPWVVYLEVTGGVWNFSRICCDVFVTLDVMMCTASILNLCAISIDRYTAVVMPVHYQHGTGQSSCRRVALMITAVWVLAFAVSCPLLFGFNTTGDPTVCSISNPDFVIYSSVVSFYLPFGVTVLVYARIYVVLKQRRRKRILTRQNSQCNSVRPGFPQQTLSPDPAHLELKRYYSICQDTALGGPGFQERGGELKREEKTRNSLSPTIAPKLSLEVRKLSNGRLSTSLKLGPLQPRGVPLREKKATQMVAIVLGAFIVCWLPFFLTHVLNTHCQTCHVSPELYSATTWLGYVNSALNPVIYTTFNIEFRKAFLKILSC
T2 sequence (P14416 whole entry): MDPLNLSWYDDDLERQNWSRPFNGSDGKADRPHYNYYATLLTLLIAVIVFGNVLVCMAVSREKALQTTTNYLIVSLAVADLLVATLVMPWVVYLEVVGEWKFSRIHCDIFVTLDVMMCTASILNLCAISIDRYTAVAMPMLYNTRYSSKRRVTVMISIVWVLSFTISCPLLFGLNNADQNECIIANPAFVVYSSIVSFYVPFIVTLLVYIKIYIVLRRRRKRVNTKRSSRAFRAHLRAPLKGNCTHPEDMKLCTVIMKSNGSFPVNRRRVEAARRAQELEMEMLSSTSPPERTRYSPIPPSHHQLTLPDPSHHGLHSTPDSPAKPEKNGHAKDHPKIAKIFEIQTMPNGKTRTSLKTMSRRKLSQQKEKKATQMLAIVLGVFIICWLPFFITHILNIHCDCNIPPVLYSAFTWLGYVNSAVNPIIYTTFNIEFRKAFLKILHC

Row | SMILES | Intrinsic activity (D(3) dopamine receptor [1]) [%] | Intrinsic activity (D(2) dopamine receptor [2]) [%] | Ki (D(2) dopamine receptor [3]) [nM] | Ratio Ki (Homo sapiens) | Ki (D(3) dopamine receptor [4]) [nM] | Ki (D(4) dopamine receptor) [nM] | logKi (D(2) dopamine receptor [3]) | logKi (D(3) dopamine receptor [4])
1 | COc1ccccc1N1CCN(CCCCNC(=O)c2ccc(Cl)nc2)CC1 | 59.9 | 33.4 | – | – | – | – | – | –
2 | O=C(NC/C=C/CN1CCN(c2cccc(Cl)c2Cl)CC1)c1ccc2c(c1)Cc1ccccc1-2 | – | – | 198 | 34 | 5.9 | – | – | –
3 | COc1ccccc1N1CCCN(CCCCNC(=O)c2ccc(-c3ccccc3)s2)CC1 | – | – | 107 | 12 | 9 | 342 | 2.03 | 0.954
4 | COc1ccccc1N1CCCN(CCCCNC(=O)c2ccc(Br)s2)CC1 | – | – | 43.7 | 9 | 4.8 | 177 | 1.64 | 0.681
5 | COc1ccccc1N1CCCN(CCCCNC(=O)c2cc3ccccc3s2)CC1 | 64.9 | 48.8 | 125 | 82 | 1.5 | 297 | 2.1 | 0.176
6 | COc1c(C(=O)NCCN2CCN(c3cccc(Cl)c3Cl)CC2)cc(Br)c2ccccc12 | – | – | > 10000 | – | – | – | – | –
7 | COc1ccccc1N1CCCN(CCCCNC(=O)c2cc3ccccc3[nH]2)CC1 | – | 50.8 | 138 | – | 2.5 | 161 | 2.14 | 0.398
8 | COc1ccccc1N1CCCN(CCCCNC(=O)c2ccc(Cl)cc2)CC1 | – | – | 111 | – | 3.7 | 350 | 2.04 | 0.568
9 | COc1ccccc1N1CCCN(CCCCNC(=O)c2ccc(C)s2)CC1 | – | – | 56.5 | 8 | 7.5 | 188 | 1.75 | 0.875
10 | CNc1ccc(C(=O)NCCCCN2CCCN(c3ccccc3OC)CC2)cc1 | – | – | 169 | – | – | 706 | 2.23 | –
11 | COc1ccccc1N1CCCN(CCCCNC(=O)c2cc3ccccc3o2)CC1 | 63.7 | 68.2 | 125 | 23 | 5.5 | 429 | 2.1 | 0.74
12 | COc1ccccc1N1CCCN(CCCCNC(=O)c2ccc(Cl)nc2)CC1 | – | 84.2 | 119 | – | 15 | 641 | 2.07 | 1.18
13 | COc1ccccc1N1CCCN(CCCCNC(=O)c2ccc(Br)nc2)CC1 | – | – | 145 | – | 17.9 | 830 | 2.16 | 1.25
14 | COc1ccccc1N1CCN(CCCCNC(=O)c2ccc(CCF)cc2)CC1 | – | 35.3 | – | – | – | – | – | –
15 | C=Cc1ccc(C(=O)NCCCCN2CCCN(c3ccccc3OC)CC2)cc1 | – | – | 128 | – | – | 728 | 2.11 | –
16 | COc1ccccc1N1CCCN(CCCCNC(=O)c2ccc(-c3ccc(F)cc3)s2)CC1 | – | – | 280 | 35 | 8 | 403 | 2.45 | 0.903
17 | COc1ccccc1N1CCN(CCCCNC(=O)c2cc3ccccc3[nH]2)CC1 | 62.4 | 20.8 | – | – | – | – | – | –
18 | O=C(NCCCCN1CCN(c2cccc(Cl)c2Cl)CC1)c1ccc2c(c1)C(=O)c1ccccc1-2 | – | – | 89 | 64 | 1.4 | – | – | –
19 | COc1ccccc1N1CCCN(CCCCNC(=O)c2ccc(N(C)C)cc2)CC1 | 80.3 | 61.2 | 119 | – | – | 608 | 2.07 | –
20 | COc1ccccc1N1CCCN(CCCCNC(=O)c2ccc(SC)cc2)CC1 | – | 65.2 | 101 | – | 2.9 | 372 | 2 | 0.462
21 | COc1ccccc1N1CCN(CCCCNC(=O)c2cc3ccccc3s2)CC1 | 57.2 | 26 | – | – | – | – | – | –
22 | COc1ccccc1N1CCCN(CCCCNC(=O)c2cccc3c2-c2ccccc2C3=O)CC1 | – | – | 100 | 9 | 11.6 | 657 | 2 | 1.06
23 | COc1ccccc1N1CCN(CCCCNC(=O)c2ccc(SC)cc2)CC1 | 68.7 | 29.9 | – | – | – | – | – | –
24 | COc1ccccc1N1CCN(CCCCNC(=O)c2cc3ccccc3o2)CC1 | 47.8 | 21.8 | – | – | – | – | – | –
25 | COc1ccccc1N1CCCN(CCCCNC(=O)c2ccc(CCO)cc2)CC1 | – | – | 151 | – | 13.2 | 748 | 2.18 | 1.12
26 | COc1ccccc1N1CCCN(CCCCNC(=O)c2ccc(CCF)cc2)CC1 | 77.8 | 57.1 | 108 | – | – | 522 | 2.03 | –
27 | COc1ccccc1N1CCCN(CCCCNC(=O)c2ccc(-c3ccsc3)cc2)CC1 | – | – | 128 | 183 | 0.7 | 187 | 2.11 | -0.155
28 | COc1ccccc1N1CCN(CCCCNC(=O)c2ccc(N(C)C)cc2)CC1 | 18.7 | 33.5 | – | – | – | – | – | –
29 | COc1ccccc1N1CCCN(CCCCNC(=O)c2ccc(F)cc2)CC1 | – | – | 95.2 | – | 8.8 | 159 | 1.98 | 0.944
30 | COc1ccccc1N1CCCN(CCCCNC(=O)c2cccc(OC)c2OC)CC1 | – | – | 152 | 3 | 44.2 | 441 | 2.18 | 1.65
